Assay outcomes deposited in PubChem BioAssay by several laboratories.
The list is not random: actives were taken first. Their share in the collection is about 2.7%.
Hep lipid drop = modulators of hepatic lipid droplet formation; AML12 mouse hepatocytes, oleate lipid droplets, BODIPY imaging; inhibition, % at 6.5 µM; actives 0.4% (n = 240,000); AID 1656;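 active = lipid droplet intensity inhibited by at least 50%, with more than 500 cells counted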
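Test system: AML12 hepatocytes (mouse); reagent: oleate loading, 100 µM; dosing: one dose, 6.5 µM compound; incubation: overnight exposure; signal: fluorescence imaging, 20x objective, two fields per well; read-out basis: % inhibition of corrected integrated BODIPY droplet signal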
MC4R antag cAMP = human MC4R antagonism in cAMP assay. P32245. MC4R-expressing cells, MTII-stimulated cAMP, LANCE TR-FRET. inhibition, % at 6.5 µM. actives 0.48% (n = 360,000). AID 540295;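 active = inhibition above its plate's cutoff, the mean of tested wells on that plate plus 3 SD, cut at about 29% in these data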
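Assay system: U2OS cells stably expressing human melanocortin 4 receptor (MC4R) / Dosing: 6.5 µM / Timing: compound 30 min, challenge 1 h, detection 1 h / Measured by: Eu-cAMP/anti-cAMP TR-FRET, emission 671 nm / Replicates: singlicate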
HTR2A ag = agonists of mouse serotonin 5-HT2A receptor (HTR2A) | activation, % at 7.6 µM | actives 0.66% (n = 360,000) | CHO-K1 mHTR2A beta-arrestin complementation, luminescence; percent of 30 µM serotonin response | AID 624169;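 active = activation above a run cutoff, the mean activation of all tested compounds plus 3 SD, cut at about 14% in these data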
Target sequence (P35363 whole entry, looked up): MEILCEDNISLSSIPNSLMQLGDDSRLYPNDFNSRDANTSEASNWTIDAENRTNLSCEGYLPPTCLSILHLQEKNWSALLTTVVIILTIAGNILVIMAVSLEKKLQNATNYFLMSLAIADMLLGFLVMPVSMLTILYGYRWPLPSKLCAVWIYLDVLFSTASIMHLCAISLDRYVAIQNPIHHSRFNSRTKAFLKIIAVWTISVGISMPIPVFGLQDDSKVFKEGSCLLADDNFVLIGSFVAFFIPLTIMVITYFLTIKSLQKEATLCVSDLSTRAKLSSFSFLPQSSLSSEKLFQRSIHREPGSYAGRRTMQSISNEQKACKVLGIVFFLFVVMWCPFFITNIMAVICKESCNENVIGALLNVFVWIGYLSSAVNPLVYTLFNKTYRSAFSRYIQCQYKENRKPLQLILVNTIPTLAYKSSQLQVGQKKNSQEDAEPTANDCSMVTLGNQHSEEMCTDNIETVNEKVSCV
NTR1 agonist = NTR1 (human) agonism | activation, % at 20 µM | actives 0.17% (n = 330,000) | P30989 | NTR1-U2OS beta-arrestin-GFP spot imaging, agonist mode;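 active = activation at or above 40% of the spot to cytoplasm intensity ratio, with at least 20 cells analyzed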
MC4R barr agon = agonists of human melanocortin 4 receptor (MC4R) beta-arrestin | P32245 | U2OS MC4R beta-arrestin complementation, luminescence; percent of melanotan II response, DMSO zero | activation, % at 8.9 µM | actives 0.98% (n = 360,000) | AID 540308;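 active = activation above a per-plate cutoff, the mean activation of sample wells on that plate plus 3 SD, cut at about 8% in these data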
PREPL inh = human PREPL enzyme inhibition. Q4J6C6. recombinant PREPL, fluorescence polarization activity-based probe. inhibition, % at 5.96 µM. actives 0.68% (n = 320,000); in the data active = inhibition above about 43%
cAMP nonselect = nonselective cAMP signaling inhibitor, MC4R antagonist counter-screen; shares compounds with MC4R antag cAMP; parental U2OS, forskolin cAMP, LANCE TR-FRET; inhibition, % at 6.5 µM; actives 26% (n = 1,600);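 active = mean inhibition over triplicates above the low-control well mean plus 3 SD, set per campaign, cut at about 13% in these data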;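 also: signal is single emission at 671 nm which falls as cellular cAMP rises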
MC4R antag conf = human MC4R cAMP antagonism confirmation | shares compounds with MC4R antag cAMP | MC4R-expressing cells, MTII-stimulated cAMP, TR-FRET | inhibition, % at 6.5 µM | actives 27% (n = 1,600); in the data active = inhibition above about 29%
Of the large screens only hits and unclear results are named; the others gave an inactive call (follow-up assays come after a bar, where shown).

CCC(=O)N(CC(=O)Nc1sc(C)c(C)c1C(N)=O)C1CCCC1	MC4R antag cAMP 29 | cAMP nonselect inactive | MC4R antag conf inactive
COc1ccc(CN2CCC[C@]3(N[C@H](c4ccccc4)[C@@H]4C(=O)N(Cc5ccccc5)C(=O)[C@@H]43)C2=O)cc1	MC4R antag cAMP 29 (no result: Hep lipid drop, NTR1 agonist, PREPL inh) | cAMP nonselect inactive | MC4R antag conf inactive
CC(C)(C)NC(=O)NC(=O)Cn1cc(C(F)(F)F)ccc1=O	none (no result: Hep lipid drop)
Cc1ccc(NC(=O)CN(C)C(=O)Cn2ncc(Cl)c(Cl)c2=O)cc1	MC4R antag cAMP 29.8 (no result: NTR1 agonist) | cAMP nonselect 25.6 | MC4R antag conf inactive
CCCOC(=O)Cn1cnc2scc(-c3ccc(OC)cc3)c2c1=O	none
CNC[C@H](Cc1ccccc1)NC[C@@H](Cc1cccc2ccccc12)NCCc1ccc(C)cc1	MC4R antag cAMP 31 | cAMP nonselect inactive | MC4R antag conf inactive
Cc1ccc(S(=O)(=O)N2CCCCC2)cc1NC(=O)COC(=O)CNC(=O)c1cc(Cl)cc([N+](=O)[O-])c1	MC4R antag cAMP 31 | cAMP nonselect inactive | MC4R antag conf inactive
CCCC1=[N+](CC(=O)c2ccc(Br)cc2)CCn2cccc21	none
CCOC(=O)c1sc(NC(=O)c2ccc(S(=O)(=O)N3CCCCCC3)cc2)nc1-c1ccccc1	MC4R antag cAMP 32.4 | cAMP nonselect inactive | MC4R antag conf inactive
Fc1ccc(Nc2nc(N3CCOCC3)c3ccccc3n2)cc1	none (no result: Hep lipid drop)
Cc1ccc(SCC(=O)Nc2ccc(S(=O)(=O)Nc3ncccn3)cc2)cc1	none
O=C(NCC(c1ccco1)N1CCN(c2ccccc2F)CC1)c1cccs1 (stereo unspecified)	none (no result: Hep lipid drop)
CCCNC(=O)c1ccc(N2CCC3(CC2)CC(c2ccccc2)=NO3)c(NC(=O)c2ccco2)c1	MC4R antag cAMP 33 | cAMP nonselect inactive | MC4R antag conf inactive
CC[C@@H](C)[C@H](NC(=O)OC(C)(C)C)c1nnc(S(=O)(=O)Cc2cc(C)ccc2C)o1	none (no result: Hep lipid drop)
COc1cccc2[nH]c3c(Cl)ncnc3c12	MC4R antag cAMP 29 | cAMP nonselect inactive | MC4R antag conf inactive
Cc1cccc(CNc2ncc(-c3cccc([N+](=O)[O-])c3)n2C)c1	MC4R antag cAMP 32.7 | cAMP nonselect inactive | MC4R antag conf inactive
CC(C)(C)OC(=O)NCc1ccc(NC(=O)c2nc[nH]c2C(=O)N[C@@H](Cc2ccccc2)C(=O)OC(C)(C)C)cc1	none
O=C(Nc1ccc(Cl)cn1)C1CCCN(c2ncnc3c2nc2n3CCCCC2)C1 (stereo unspecified)	MC4R antag cAMP 30.4 | cAMP nonselect inactive | MC4R antag conf inactive
O=S(=O)(c1ccccc1)C1CON(Cc2ccccc2)C1c1ccccc1 (stereo unspecified)	MC4R antag cAMP 30 | cAMP nonselect inactive | MC4R antag conf inactive
COc1ccccc1NS(=O)(=O)c1ccc2oc(SC3CCOC3=O)nc2c1 (stereo unspecified)	MC4R antag cAMP 43.9 | cAMP nonselect 35.8 | MC4R antag conf 66.7
Cc1cccc(C)c1NC(=O)COc1ccccc1C(=O)Nc1ccc(Br)cn1	MC4R antag cAMP 33 | cAMP nonselect 50 | MC4R antag conf 91
COc1cc(/C=N/NC(=O)c2ccc(O)cc2)ccc1Oc1ccc([N+](=O)[O-])cn1	none
Cc1ccccc1OCC(=O)N/N=C/c1cn(C)c2ccccc12	none
CCc1noc(C)c1C(=O)N1CCN(S(=O)(=O)c2cccs2)CC1	none (no result: Hep lipid drop)
CC12CCC(=O)N1C(C(=O)N1CCN(c3ccccc3)CC1)CS2 (stereo unspecified)	none (no result: Hep lipid drop)
COC(=O)COc1ccc2c(=O)c(-c3ccccc3)coc2c1	MC4R antag cAMP 44.3 | cAMP nonselect 28.3 | MC4R antag conf 52.3
COc1ccc(-c2cn(Cc3ccc(C(N)=O)cc3)c(-c3ccncc3)n2)cc1	none (no result: Hep lipid drop)
C=C(C)[C@@H]1C2=CC(C(=O)OC)=C(C[C@H](C(=C)C)[C@H]3O[C@H]3C3=C[C@H]1OC3=O)O2	MC4R antag cAMP 36 (no result: Hep lipid drop, NTR1 agonist, PREPL inh) | cAMP nonselect 14 | MC4R antag conf 45
